Experimental data: ChEMBL document CHEMBL4043179, “Triple reuptake inhibitors: Design, synthesis and structure-activity relationship of benzylpiperidine-tetrazoles” (Bioorg Med Chem, 2017)

Legend:
Assay type in all cases: cell-based
[1] = target: T1, Sodium-dependent serotonin transporter (Homo sapiens, UniProt P31645); assay: Inhibition of re-uptake of [3H]-5-HT at human SERT at 10 uM expressed in HEK293 cells by liquid scintillation counting
Target sequence in this assay (P31645 whole entry, looked up): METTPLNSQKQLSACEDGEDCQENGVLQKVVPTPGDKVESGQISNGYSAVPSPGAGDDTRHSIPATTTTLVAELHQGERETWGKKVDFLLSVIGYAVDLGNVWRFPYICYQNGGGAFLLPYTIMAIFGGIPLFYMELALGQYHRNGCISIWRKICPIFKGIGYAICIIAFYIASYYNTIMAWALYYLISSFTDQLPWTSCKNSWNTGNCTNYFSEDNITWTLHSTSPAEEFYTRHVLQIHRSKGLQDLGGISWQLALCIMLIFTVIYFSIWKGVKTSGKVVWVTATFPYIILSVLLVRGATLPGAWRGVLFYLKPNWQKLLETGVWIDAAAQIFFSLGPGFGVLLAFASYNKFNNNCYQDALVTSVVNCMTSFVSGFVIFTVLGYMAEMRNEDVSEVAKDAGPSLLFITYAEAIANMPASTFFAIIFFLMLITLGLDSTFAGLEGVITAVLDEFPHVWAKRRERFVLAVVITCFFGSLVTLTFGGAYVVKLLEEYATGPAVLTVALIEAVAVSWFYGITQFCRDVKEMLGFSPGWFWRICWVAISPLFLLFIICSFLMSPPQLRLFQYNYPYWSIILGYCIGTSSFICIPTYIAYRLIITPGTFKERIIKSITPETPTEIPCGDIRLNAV

[2] = target: T2, Sodium-dependent dopamine transporter (Homo sapiens, UniProt Q01959); assay: Inhibition of re-uptake of [3H]-DA at human DAT expressed in HEK293 cells by liquid scintillation counting
T2 sequence (Q01959 whole entry): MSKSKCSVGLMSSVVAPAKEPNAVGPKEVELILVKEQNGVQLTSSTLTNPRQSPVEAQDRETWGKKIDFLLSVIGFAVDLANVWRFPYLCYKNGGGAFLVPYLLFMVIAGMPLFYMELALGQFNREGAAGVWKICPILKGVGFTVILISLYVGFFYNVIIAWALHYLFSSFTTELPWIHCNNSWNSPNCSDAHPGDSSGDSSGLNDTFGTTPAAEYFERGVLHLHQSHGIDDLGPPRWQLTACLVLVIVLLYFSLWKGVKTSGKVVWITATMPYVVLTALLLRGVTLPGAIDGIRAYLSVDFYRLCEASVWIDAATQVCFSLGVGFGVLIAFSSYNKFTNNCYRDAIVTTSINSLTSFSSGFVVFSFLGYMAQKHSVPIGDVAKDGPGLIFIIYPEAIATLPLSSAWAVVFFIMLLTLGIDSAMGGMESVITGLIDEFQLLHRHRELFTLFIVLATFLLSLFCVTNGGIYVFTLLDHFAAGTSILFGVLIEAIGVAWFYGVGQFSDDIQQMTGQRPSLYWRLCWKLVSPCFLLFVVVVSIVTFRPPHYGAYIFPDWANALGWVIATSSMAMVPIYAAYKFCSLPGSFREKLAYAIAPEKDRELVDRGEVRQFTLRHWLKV
Method in brief: (§1)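 HEK-293 cells were grown in medium with fetal bovine serum and transfected with human DAT or NET. Uptake of radiolabelled [3H]-DA or [3H]-NE, each at 20 nM in the assay, was measured by liquid scintillation counting. The method follows a literature procedure with slight modification, and reference reuptake inhibitors were run alongside.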

[3] = target: T3, Sodium-dependent noradrenaline transporter (Homo sapiens, UniProt P23975); assay: Inhibition of re-uptake of [3H]-NE at human NET at 10 uM expressed in HEK293 cells by liquid scintillation counting
T3 sequence (P23975 whole entry): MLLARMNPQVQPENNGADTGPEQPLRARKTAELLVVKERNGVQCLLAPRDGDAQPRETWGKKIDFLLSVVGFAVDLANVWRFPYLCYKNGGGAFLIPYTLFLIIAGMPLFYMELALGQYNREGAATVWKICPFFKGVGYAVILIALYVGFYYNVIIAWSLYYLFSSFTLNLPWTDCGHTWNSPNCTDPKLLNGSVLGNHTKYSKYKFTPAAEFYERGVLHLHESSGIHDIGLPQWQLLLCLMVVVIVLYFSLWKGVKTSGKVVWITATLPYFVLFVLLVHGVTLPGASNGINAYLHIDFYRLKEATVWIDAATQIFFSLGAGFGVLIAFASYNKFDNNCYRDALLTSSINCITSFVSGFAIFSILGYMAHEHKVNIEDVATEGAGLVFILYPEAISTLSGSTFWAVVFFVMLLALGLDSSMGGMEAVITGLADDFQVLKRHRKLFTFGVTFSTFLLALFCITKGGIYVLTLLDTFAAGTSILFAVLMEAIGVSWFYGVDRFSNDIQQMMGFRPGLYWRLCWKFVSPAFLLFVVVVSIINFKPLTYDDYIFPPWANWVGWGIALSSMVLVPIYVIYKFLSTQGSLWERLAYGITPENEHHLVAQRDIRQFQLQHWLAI

[4] = target: T3, Sodium-dependent noradrenaline transporter; assay: Inhibition of re-uptake of [3H]-NE at human NET expressed in HEK293 cells by liquid scintillation counting; method in brief: as §1
[5] = target: T2, Sodium-dependent dopamine transporter; assay: Inhibition of re-uptake of [3H]-DA at human DAT at 10 uM expressed in HEK293 cells by liquid scintillation counting
[6] = target: T1, Sodium-dependent serotonin transporter; assay: Inhibition of re-uptake of [3H]-5-HT at human SERT expressed in HEK293 cells by liquid scintillation counting
Target sequence in this assay (P31645 whole entry): as the sequence (P31645 whole entry, looked up) above

| SMILES | inhibition [1] [%] | IC50 [2] [µM] | inhibition [3] [%] | IC50 [4] [µM] | inhibition [5] [%] | IC50 [6] [µM] |
| --- | --- | --- | --- | --- | --- | --- |
| Clc1ccccc1-c1nnnn1CCCN1CCC(Cc2ccccc2)CC1 | > 55 | 6.55 | > 55 | 3.96 | > 55 | 1.32 |
| FC(F)(F)c1cccc(-c2nnnn2CCCN2CCC(Cc3ccccc3)CC2)c1 | > 55 | 3.74 | > 55 | 5.1 | > 55 | 8.81 |
| c1ccc(CC2CCN(CCCn3nnnc3-c3cccc4ccccc34)CC2)cc1 | > 55 | 6 | > 55 | 2.51 | > 55 | 0.31 |
| Brc1ccccc1-c1nnnn1CCCN1CCC(Cc2ccccc2)CC1 | > 55 | > 10 | > 55 | 3.46 | > 55 | 5.13 |
| c1ccc(CC2CCN(CCn3nnnc3-c3cccc4ccccc34)CC2)cc1 | > 55 | > 10 | > 55 | > 10 | > 55 | > 10 |
| CC(=O)c1cccc(-c2nnnn2CCN2CCC(Cc3ccccc3)CC2)c1 | > 55 | 14.6 | > 55 | 3.08 | > 55 | 4.05 |
| CC(=O)c1cccc(-c2nnnn2CCCN2CCC(Cc3ccccc3)CC2)c1 | > 55 | 5.04 | > 55 | 3 | > 55 | 0.54 |
| O=[N+]([O-])c1ccc(-c2nnnn2CCN2CCC(Cc3ccccc3)CC2)cc1 | > 55 | 1.98 | > 55 | 1.35 | > 55 | 1.24 |
| Clc1cccc(-c2nnnn2CCCN2CCC(Cc3ccccc3)CC2)c1Cl | > 55 | > 10 | > 55 | 3.45 | > 55 | 3.96 |

Further lines, results first:

| inhibition [1] [%] | IC50 [2] [µM] | inhibition [3] [%] | IC50 [4] [µM] | inhibition [5] [%] | IC50 [6] [µM] | SMILES |
| --- | --- | --- | --- | --- | --- | --- |
| > 55 | 3.29 | > 55 | 2.28 | > 55 | 2 | Fc1ccc(-c2nnnn2CCCN2CCC(Cc3ccccc3)CC2)cc1 |
| > 55 | 4.02 | > 55 | 3.03 | > 55 | 0.88 | c1ccc(CC2CCN(CCCn3nnnc3-c3ccccc3)CC2)cc1 |
| > 55 | 5.18 | > 55 | 3.59 | > 55 | 1.35 | Clc1cccc(-c2nnnn2CCCN2CCC(Cc3ccccc3)CC2)c1 |
| > 55 | > 10 | > 55 | 4.34 | > 55 | > 10 | Brc1cccc(-c2nnnn2CCCN2CCC(Cc3ccccc3)CC2)c1 |
| > 55 | 8.32 | > 55 | 2.58 | > 55 | 3.13 | Clc1ccc(-c2nnnn2CCCN2CCC(Cc3ccccc3)CC2)cc1 |
| > 55 | > 10 | > 55 | 5.02 | > 55 | 5.25 | O=[N+]([O-])c1ccc(-c2nnnn2CCCN2CCC(Cc3ccccc3)CC2)cc1 |
| > 55 | > 10 | > 55 | 5.52 | > 55 | 4.05 | COc1ccc(-c2nnnn2CCCN2CCC(Cc3ccccc3)CC2)cc1 |
